Source: PubChem (The Scripps Research Institute Molecular Screening Center)
MMP13 inh = human MMP13 inhibitors, primary screen, biochemical, FRET peptide cleavage | hit rate 0.07% among 65,000 | inhibition, % at 4 µM | MMP-13 fTHP FRET cleavage, Mca fluorescence | Collagenase 3 (Homo sapiens), P45452 | AID 570, 2006;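 active = inhibition above the mean of compound-free control plate wells plus 3 SD, cut at about 14% in these data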;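 also: 0% = DMSO wells and 100% = wells with reference MMP-13 inhibitor after basal subtraction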
ROCK2 inh = inhibitors of human ROCK2 kinase, primary screen, biochemical, high-throughput, luminescence; purified ROCK2, Kinase-Glo ATP depletion luminescence; inhibition, % at 6 µM; hit rate 0.35% among 60,000; AID 604, 2007;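 active = inhibition above the screen-wide mean inhibition plus 3 SD, cut at about 18% in these data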;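 also: plate controls were DMSO wells for no effect and Y-27632 control wells after no-enzyme background subtraction for full effect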
S1P1 ag pot = S1P1 agonists and agonism potentiators, primary screen, cell-based, primary and confirmation screens, CRE-bla reporter | Sphingosine 1-phosphate receptor 1 (Homo sapiens), P21453 | activation, % at 9.5 µM | hit rate 0.57% among 56,000 | S1P1 CRE-bla cells, forskolin, beta-lactamase FRET, potentiator mode; S1P1 agonist co-added at EC20, 2 nM; 100% = saturating reference agonist, 0% = basal;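 active = activation above a cutoff set at the mean activation of all tested compounds plus 3 SD, cut at about 54% in these data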;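 also: forskolin at 4 µM as EC80 and the EC20 agonist is SEW2871; 100% = SEW2871 at its EC100 plus forskolin at EC80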
S1P3 ag = human S1P3 receptor agonists, primary screen, cell-based, primary and confirmation, NFAT-BLA reporter; S1P3 NFAT-BLA reporter cells, agonism, FRET ratio; relative to 1 µM S1P, basal subtracted; activation, % at 4.5 µM; hit rate 0.1% among 60,000; AID 373, 2006;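 active = activation above the screen-wide mean plus 3 SD, cut at about 4.5% in these data, passing the limit was not always enough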
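Assay system: stable CHO line with human S1P3, Gα16, NFAT-BLA reporter; Detection: FRET β-lactamase substrate fluorescence, excitation 405 nm, 460/535 nm emission ratio, background-subtracted; Read-out: percent activation versus median 1 µM S1P response, basal-subtracted, per plate; Incubation: cells plated overnight, compound 4 h 37 °C, substrate 2 h RT.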
PKA inh = inhibitors of human PKA kinase activity, primary screen, biochemical, ATP-depletion luminescence, Kemptide substrate; PKA Kemptide phosphorylation, Kinase-Glo ATP luminescence; hit rate 0.1% among 65,000; cAMP-dependent protein kinase catalytic subunit alpha (Homo sapiens), P17612; AID 524, 2006; inhibition, % at 6 µM;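 active = inhibition above the screen-wide mean inhibition plus 3 SD, cut at about 21% in these data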
JNK3 inh = JNK3 kinase activity inhibitors, primary screen, biochemical, human, purified enzyme | Mitogen-activated protein kinase 10 (Homo sapiens), P53779 | inhibition, % at 8 µM | HTS | AID 746, 2007 | hit rate 0.61% among 60,000; in the data active = inhibition above about 17%;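 also: 0% = DMSO and 100% = reference inhibitor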
Target sequence (P53779 whole entry, looked up): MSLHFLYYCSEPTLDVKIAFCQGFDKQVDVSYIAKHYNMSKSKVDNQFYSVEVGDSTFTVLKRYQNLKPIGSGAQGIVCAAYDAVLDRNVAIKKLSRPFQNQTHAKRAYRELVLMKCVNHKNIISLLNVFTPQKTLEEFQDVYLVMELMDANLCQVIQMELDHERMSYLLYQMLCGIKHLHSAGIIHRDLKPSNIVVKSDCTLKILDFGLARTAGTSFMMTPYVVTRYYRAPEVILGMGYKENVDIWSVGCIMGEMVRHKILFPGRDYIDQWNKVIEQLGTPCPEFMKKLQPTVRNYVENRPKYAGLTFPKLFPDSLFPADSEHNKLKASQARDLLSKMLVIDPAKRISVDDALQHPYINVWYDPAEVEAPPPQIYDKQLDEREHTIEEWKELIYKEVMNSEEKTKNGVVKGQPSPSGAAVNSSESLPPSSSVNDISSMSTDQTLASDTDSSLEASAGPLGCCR
Active calls of the source: *; . = not tested or not shown. In the library only some 1.2% were active in any assay of this set; here they are far more common.

SMILES	MMP13 inh	ROCK2 inh	S1P1 ag pot	S1P3 ag	PKA inh	JNK3 inh
Nc1ccc(-c2nc3c(Cl)cc(N)cc3[nH]2)cc1	-357	-4	11	0	-6	-36
Nc1nonc1C(=O)NCCNCc1cc(Br)ccc1OCc1ccc(F)cc1	-2	12	93*	-2	1	4
COC(=O)c1c(C)n(-c2ccc(OC)cc2)c2ccc(O)cc12	-9	4	66*	-1	3	10
FC(F)(F)c1nc2nncn2c2c1CCCCC2	5	0	1	-1	8	0
COCC(COCCCNC(=O)Nc1ccc(Br)cc1)OC (configuration not stated)	-6	1	-7	-1	-1	3
CCn1cc(C(=O)Nn2cnnc2)c(=O)c2ccc(C)nc21	6	20*	-25	0	7	4
COCCNC(=O)CN(C(=O)Cn1nnc2ccccc21)c1ccccc1	3	-1	5	-1	-2	0
Cc1cc(C2=CC(C)(c3cc(C)oc3C)Nc3nc(C(F)(F)F)nn32)c(C)o1 (configuration not stated)	-4	-2	25	0	-2	-2
Cc1onc(-c2c(Cl)cccc2Cl)c1C(=O)N1CCc2ccccc21	1	5	-12	7.4*	3	-10
CCc1ccccc1NC(=O)CC(O)(C(=O)OC)C(F)(F)F (configuration not stated)	4	1	12	-1	7	-9
COc1ccc(-c2nnc(-c3cccs3)o2)cc1OC	-78	1	-19	0	-2	3
COc1ccc(CCn2c(C)cc(C(=O)CSc3nnnn3C)c2C)cc1	0	-3	7	14*	-1	-2
Cc1ccc2nc(C(F)(F)F)c(C#N)c(N)c2c1	0	-5	64*	-4	-4	5
CCOC(=O)N1CCC(N2Cc3cccc(C(=O)NC(C)c4ccc5c(c4)OCCO5)c3C2=O)CC1 (configuration not stated)	1	-2	1	0	4	4
CNC(=O)c1[nH]cnc1C(=O)Nc1cccc(OC)c1	1	6	-19	0	2	18*
CC(C)c1cc(C(=O)Nc2ccc3c(c2)OCO3)no1	3	1	-10	0	-10	-5
O=C(CN1CCN(c2ccc(F)cc2)CC1)c1ccc2c(c1)OCO2	0	3	8	0	4	0
CCCCN(C)Cc1c(C)[nH]c2ccc(OCC)cc2c1=O	-36	4	-27	0	1	-3
Cc1cc(C(=O)Nc2ccc(S(=O)(=O)Nc3nccs3)cc2)c(C)o1	1	2	10	0	-1	2
c1ccc(Cn2ncc3c(NCc4ccco4)ncnc32)cc1	5	-1	11	-1	4	0
Cc1cc(C(=O)CSc2n[nH]c(N)n2)c(C)n1-c1cccc(F)c1	5	-10	8	-2	-7	-8
CN(C)C=NC(=O)/C(C#N)=C1\CCc2ccccc2N1	4	4	.	-1	4	47*
CCc1c(C)nc2ncnn2c1NCCc1ccc(OC)cc1	4	-1	55*	-1	2	-4
COc1ccc(-n2c(=O)c3ccccc3n(CC(=O)NC3CCCC3)c2=O)cc1	2	-2	1	-1	2	1
CC(=O)n1cc(C2C(=O)CCCC2=O)c2ccccc21	-1	0	-9	0	5	-12
SMILES	MMP13 inh	ROCK2 inh	S1P1 ag pot	S1P3 ag	PKA inh	JNK3 inh
CC(C)C1N(S(=O)(=O)c2ccccc2)CCN1S(=O)(=O)c1ccccc1	-6	7	1	0	10	-4
COC(=O)c1cccc2c1-c1ccccc1/C2=N/O	-2	20*	40	-1	18	54*
Nc1nc(-c2ccccc2)cc(-c2ccccc2O)n1	4	12	-39	0	-2	35*
O=C(CCCCCn1c(SCC(=O)c2ccccc2)nc2ccccc2c1=O)NCc1ccco1	1	11	5	-1	14	28*
CN(C(=O)c1cccc(N2C(=O)C3CC=CCC3C2=O)c1)C1CCCCC1 (configuration not stated)	-2	21*	-12	0	9	-6
O=C(CCCCCC(=O)N(CCO)CCO)N(CCO)CCO	2	5	0	-1	14	0
O=c1c2sc3nc(N4CCOCC4)c4c(c3c2ncn1Cc1ccco1)CCCC4	-5	-2	-64	1	-4	3
O=C(O)CCN=C1CCCc2ccccc2N1	1	2	-4	-1	3	0
O=C(Nc1ccc(N2CCOCC2)c(Cl)c1)c1c(F)c(F)c(F)c(F)c1F	5	-6	.	-1	-6	-3
COc1cccc(C(CC(=O)NCc2ccco2)NS(=O)(=O)c2ccc(C)cc2)c1OC (configuration not stated)	-13	2	-13	0	3	-3
O=c1[nH]c(SCc2ccc(Cl)cc2)nc2c1CCC2	33*	3	.	-1	-1	-3
CCNC(=O)C1CC(=O)N(c2ccc(Br)cc2)C1 (configuration not stated)	3	0	0	-1	3	-2
Cc1c(C)n(C)c2ccc(C(=O)NCc3cccs3)cc12	-15	32*	11	-1	12	3
CC(=O)Nc1ccc(S(=O)(=O)N(C)CC(=O)NC2=NCCS2)cc1	1	2	-22	-1	-2	3
O=C(CSCc1n[nH]c(=O)[nH]1)NCCOc1cccc(Oc2ccccc2)c1	15*	-2	8	0	6	2
O=C1NC2=C(C(=O)c3ccccc32)C(c2ccccc2)N1 (configuration not stated)	4	9	-25	0	14	27*
COC(=O)c1cccc(Cn2nnc3ccccc3c2=O)c1	8	4	-24	-1	10	17*
CCOC(=O)CCC(NC(=O)c1ccc(NCN2C(=O)c3ccccc3C2=O)cc1)C(=O)OCC (configuration not stated)	1	-3	32	-2	-7	28*
Cn1c(=O)c2c(nc(CN3CCN(C(=O)c4ccco4)CC3)n2CCCc2ccccc2)n(C)c1=O	17*	-4	6	-1	2	-2
Oc1[nH]c2ccccc2c1/C=N/c1nccs1	0	7	-15	-1	6	27*
COC(=O)c1ccc(Oc2ccc3nnc(C)n3n2)cc1	-5	2	14	-2	6	-1
CC(C)c1cc(C(F)(F)F)n2nc(C(=O)Nc3ccc4c(c3)OCO4)cc2n1	10	-1	102*	0	8	4
CC1CNCCN1S(=O)(=O)c1cccc2cnccc12 (configuration not stated)	-1	107*	-1	0	46*	-2
CN(C)c1ccc(-c2ccncc2)cc1	-10	19*	-15	-1	8	-10
